Experiment [1] addresses T1, Membrane-associated tyrosine- and threonine-specific cdc2-inhibitory kinase (Homo sapiens) (UniProt Q99640).
T1 sequence (whole entry): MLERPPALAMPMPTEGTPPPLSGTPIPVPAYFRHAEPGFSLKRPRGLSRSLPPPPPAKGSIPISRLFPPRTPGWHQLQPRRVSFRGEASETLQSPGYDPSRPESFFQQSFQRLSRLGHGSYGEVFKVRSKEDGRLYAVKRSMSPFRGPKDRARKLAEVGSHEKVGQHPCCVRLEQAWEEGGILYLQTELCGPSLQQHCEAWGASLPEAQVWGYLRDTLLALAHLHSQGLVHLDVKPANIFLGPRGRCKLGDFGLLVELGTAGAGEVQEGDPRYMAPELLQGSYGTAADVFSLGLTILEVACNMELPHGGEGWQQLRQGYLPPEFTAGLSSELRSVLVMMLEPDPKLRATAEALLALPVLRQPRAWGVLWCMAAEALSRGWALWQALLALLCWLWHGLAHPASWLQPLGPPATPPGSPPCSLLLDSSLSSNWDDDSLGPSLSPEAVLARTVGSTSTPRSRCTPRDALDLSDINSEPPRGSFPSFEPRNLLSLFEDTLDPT
Kind of experiment: Displacement of (6-FAM)KI(pY)VV from PKMYT1 kinase domain (unknown origin) at 20 uM by fluorescence polarization binding assay relative to control. An outline of the steps: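 PKMYT1 kinase domain (recombinantly expressed and purified) used in a fluorescence anisotropy binding assay with a fluorescently labelled ATP-competitive tracer. Each compound screened at 20 μM in triplicate. Dasatinib 10 μM served as inhibitory control and 1% DMSO as vehicle control. Compounds giving >60% tracer displacement were retested at 20 and 5 μM in triplicate.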

Experiment [2] concerns the target T2, Membrane-associated tyrosine- and threonine-specific cdc2-inhibitory kinase (Homo sapiens, UniProt Q99640).
T2 sequence (Q99640 whole entry): T1 sequence (whole entry)
Kind of experiment: […] from PKMYT1 kinase domain (unknown origin) by fluorescence polarization binding assay.

Experiment [3] deals with T2, Membrane-associated tyrosine- and threonine-specific cdc2-inhibitory kinase. Kind of experiment: Displacement of (6-FAM)KI(pY)VV from full length PKMYT1 (unknown origin) by fluorescence polarization immuno assay. An outline of the steps:
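Full-length PKMYT1, expressed and purified, was tested in the fluorescence polarization-based activity assay (FPIA) to give IC50 and Ki. Controls were 10 μM dasatinib and 1% DMSO. Anisotropy r was calculated, and Δr was taken as the difference between the PKMYT1 reaction and the reaction without PKMYT1. Data are given as means ± SEM.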
For orientation: Fluorescence polarisation rises when a labelled molecule tumbles more slowly, as on binding a larger partner.

The structures appear in SMILES notation.

`Cc1ccc(Nc2nc(Nc3ccc(N4CCOCC4)cc3)ncc2Br)cc1O`: in experiment [1], the inhibition (commonly the share of the control response that was lost under treatment) worked out at 26.7%.
Regarding `Oc1cccc(Nc2nc(Nc3ccc(N4CCOCC4)cc3)nc3c2SCC3)c1`, the inhibition in experiment [1] was less than 10%.
`CSc1cnc(Nc2ccc(N3CCOCC3)cc2)nc1Nc1cc(C)ccc1Cl`: the inhibition in experiment [1] was determined as 13%.
In turn, `Cc1cnc(Nc2ccc(N3CCOCC3)cc2)nc1Nc1cc(O)ccc1Cl` returned an inhibition in experiment [1] of less than 10%.
The same measure, in the same setting: the result for `Oc1ccc(Cl)c(Nc2nc(Nc3ccc(N4CCOCC4)cc3)ncc2Cl)c1` reads less than 10%.
`Oc1cccc(Nc2nc(Nc3ccc(N4CCOCC4)cc3)ncc2Cl)c1`: the values for the IC50 in experiment [2] and in experiment [3] were 6.03 µM and 0.617 µM, respectively. The molecule also gave an inhibition in experiment [1] of 75%.
`COc1ccc(Nc2nc(Nc3ccc(N4CCOCC4)cc3)ncc2Br)cc1O`: the inhibition in experiment [1] turned out to be 27%.
In turn, `Cc1cnc(Nc2ccc(N3CCOCC3)cc2)nc1Nc1cccc(O)c1` displayed an inhibition in experiment [1] of less than 10%.
Regarding `CNC(=O)c1ccccc1Nc1nc(Nc2ccc(N3CCOCC3)cc2)ncc1OC`, the IC50 (commonly the concentration at which inhibition is half-maximal) in experiment [2] is 6.31 µM; in experiment [3], 0.955 µM. Also, the inhibition in experiment [1] turned out to be 100%.
Take `COc1cnc(Nc2ccc(N3CCOCC3)cc2)nc1Nc1ccc(C)c(O)c1`: the half-inhibitory concentration (IC50) in experiment [2] is 9.33 µM; in experiment [3] it was 0.309 µM. In experiment [1], this molecule showed an inhibition of 100%.
With `COc1ccc(Nc2nc(Nc3ccc(N4CCOCC4)cc3)ncc2OC)cc1O`, the inhibition in experiment [1] was 39.7%.
Consider `CSc1cnc(Nc2ccc(N3CCOCC3)cc2)nc1Nc1cccc(O)c1`, for which the IC50 was 6.03 µM in experiment [2] and 1.55 µM in experiment [3]. In experiment [1], this molecule displayed an inhibition of 100%.
Turning to `Oc1cccc(Nc2nc(Nc3ccc(N4CCOCC4)cc3)ncc2Br)c1`, the inhibition in experiment [1] was determined as 21.1%.
With `Cc1cc(Nc2ncc3cc(-c4c(Cl)cccc4Cl)c(=O)n(C)c3n2)ccc1F`, the affinity in experiment [2] corresponds to a Ki of 1.35 µM.
`Cc1ccc(Nc2nc(Nc3ccc(N4CCOCC4)cc3)ncc2OCc2ccccc2)cc1O`: the inhibition in experiment [1] is less than 10%.
As for `COc1cnc(Nc2ccc(N3CCOCC3)cc2)nc1Nc1cccc(O)c1`, the inhibition in experiment [1] was 74.8%.

Source of the values: ChEMBL document CHEMBL4325875, “Computer-aided design, synthesis and biological characterization of novel inhibitors for PKMYT1” (Eur J Med Chem, 2019).
